The text below walks through data of ChEMBL document CHEMBL3797028, “Novel S1P1 receptor agonists - Part 4: Alkylaminomethyl substituted aryl head groups” (Eur J Med Chem, 2016).

Bounds are passed on as bounds.

Series [1] can be described thus: Plasma concentration in Wistar rat at 10 mg/kg administered as single dose through oral gavage after 96 hrs by LC-MS/MS analysis. Type of series: ADME, organism-based. An outline of the steps: (§1)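 Single oral gavage dose to male Wistar rats in DMSO/7.5% succinylated gelatine (final 5% DMSO). Blood was drawn into EDTA at the lymphocyte-count timepoints. Plasma was prepared at 3000 g for 10 min at 4 °C and analysed by LC-MS/MS after protein precipitation.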

Series [2] concerns Rattus norvegicus. The series is described as follows: Change in circulating lymphocyte count in Wistar rat at 10 mg/kg administered as single dose through oral gavage after 96 hrs relative to control. Type of series: functional. An outline of the steps: (§2)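 Male Wistar rats (RccHan:WIST; n = 6) were given a single oral gavage dose of compound in DMSO plus 7.5% succinylated gelatine (final 5% DMSO). Blood lymphocytes were counted just before dosing and at later timepoints. Percent change was calculated per animal relative to the pre-dose value and compared with a vehicle-treated group, reported as the mean. A ±15% change was treated as baseline, and a reduction of about 60% or more as maximal.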

In series [3] the target is Sphingosine 1-phosphate receptor 3 (Homo sapiens, UniProt Q99500). The series is described as follows: Agonist activity at human recombinant S1PR3 expressed in CHO cell membranes assessed as [35S]GTPgammaS binding preincubated for 30 mins followed by [35S]GTPgammaS addition measured after 1 hr by topcount analysis. Type of series: functional. The procedure, abridged: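 Membranes from CHO cells expressing recombinant human S1P1 or S1P3 were used. Buffer was 20 mM Hepes pH 7.4, 100 mM NaCl, 5 mM MgCl2, 0.1% fatty-acid-free BSA, 2.5% DMSO and 50 pM 35S-GTPgammaS. GDP was […] for S1P3. Compound was preincubated 30 min at rt, then incubated 1 h at rt with 35S-GTPgammaS. Bound label was collected by filtration and counted. Specific binding was taken against 10 uM S1P. EC50 was the 50%-of-specific-binding concentration, reported as the geometric mean of at least three independent duplicate runs.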

Series [4] concerns Plasma. The series is described as follows: Plasma concentration in Wistar rat at 3 mg/kg administered as single dose through oral gavage after 72 hrs by LC-MS/MS analysis. The class given is ADME, organism-based. Particulars: in vivo, BLD = below limit of detection. The procedure, abridged:
as §1

Series [5] has as its system Rattus norvegicus. As to the kind of experiment: Change in circulating lymphocyte count in Wistar rat at 10 mg/kg administered as single dose through oral gavage after 6 hrs relative to control. Type of series: functional. An outline of the steps:
as §2

The nature of series [6]: Ratio of total drug level in brain to plasma in Wistar rat at 10 mg/kg administered as single dose through oral gavage after 24 hrs. The following applies: read-out: BPR. Type of series: ADME, organism-based. An outline of the steps: (§3)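 Male Wistar rats (n = 2 per timepoint) were dosed orally at 10 mg/kg. At 2, 6 and 24 h they were anaesthetised with 5% isoflurane and sacrificed, and blood was taken for plasma. The brain was perfused via the carotid with 10 mL 0.9% NaCl, removed, and homogenised in an equal volume of ice-cold 0.1 M Na-phosphate pH 7.4. Samples were assayed by LC-MS/MS against blank-brain calibration. Brain/plasma ratio was calculated from these values, reported as the mean of 2.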

Series [7] can be described thus: Total plasma concentration in Wistar rat at 10 mg/kg administered as single dose through oral gavage after 6 hrs by LC-MS/MS analysis. The class given is ADME, organism-based. The procedure, abridged: as §3
Series [8] is described as follows: Plasma concentration in Wistar rat at 10 mg/kg administered as single dose through oral gavage after 24 hrs by LC-MS/MS analysis. The class given is ADME, organism-based. The procedure, abridged:
as §1

The subject of series [9] is Plasma. The series is described as follows: Plasma concentration in Wistar rat at 1 mg/kg administered as single dose through oral gavage after 72 hrs by LC-MS/MS analysis. Type of series: ADME, organism-based. The following applies: in vivo, BLD = below limit of detection. The procedure, abridged:
as §1

Series [10] deals with Sphingosine 1-phosphate receptor 2 (Homo sapiens, UniProt O95136). As to the kind of experiment: Agonist activity at S1PR2 (unknown origin).
Series [11] can be described thus: Plasma concentration in Wistar rat at 10 mg/kg administered as single dose through oral gavage after 6 hrs by LC-MS/MS analysis. The class given is ADME, organism-based. An outline of the steps:
as §1

Series [12] in a line: Apparent oral clearance in Wistar rat plasma at 1 to 10 mg/kg administered through gavage by LC-MS/MS analysis. The class given is ADME, organism-based. The procedure, abridged:
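Male Wistar rats received a single oral gavage dose of compound dissolved in DMSO and added to 7.5% succinylated gelatine in water (final 5% DMSO). EDTA plasma was spun at 3000 g for 10 min at 4 °C and analysed by LC-MS/MS after protein precipitation. Oral clearance was estimated from the plasma concentration–time data. In vivo intrinsic clearance used the well-stirred liver model, assuming complete absorption.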

Series [13] deals with T1, Sphingosine 1-phosphate receptor 4 (Homo sapiens, UniProt O95977).
T1 sequence (O95977 whole entry): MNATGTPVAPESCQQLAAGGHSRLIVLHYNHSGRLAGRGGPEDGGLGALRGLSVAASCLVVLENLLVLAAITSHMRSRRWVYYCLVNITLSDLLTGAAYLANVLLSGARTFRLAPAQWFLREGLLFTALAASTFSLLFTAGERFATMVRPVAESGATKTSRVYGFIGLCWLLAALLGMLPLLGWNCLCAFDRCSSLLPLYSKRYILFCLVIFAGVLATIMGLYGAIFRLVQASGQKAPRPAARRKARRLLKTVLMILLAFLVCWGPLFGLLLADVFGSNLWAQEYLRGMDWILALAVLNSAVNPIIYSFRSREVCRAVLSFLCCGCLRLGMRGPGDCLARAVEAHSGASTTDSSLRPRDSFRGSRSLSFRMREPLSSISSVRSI
As to the kind of experiment: Agonist activity at S1PR4 (unknown origin).

Series [14] deals with Rattus norvegicus. The series is described as follows: Change in circulating lymphocyte count in Wistar rat at 10 mg/kg administered as single dose through oral gavage after 3 hrs relative to control. Type of series: functional. The procedure, abridged: as §2
Series [15] can be described thus: Total plasma concentration in Wistar rat at 10 mg/kg administered as single dose through oral gavage after 24 hrs by LC-MS/MS analysis. The class given is ADME, organism-based. An outline of the steps: as §3
Series [16] in a line: Ratio of total drug level in brain to plasma in Wistar rat at 10 mg/kg administered as single dose through oral gavage after 2 hrs. The class given is ADME, organism-based. The following applies: read-out: BPR. An outline of the steps:
as §3

The species entered for series [17] is Rattus norvegicus. The series is described as follows: Intrinsic clearance in rat liver microsomes scaled to body weight. Particulars: in vitro.
Series [18] relates to Rattus norvegicus. As to the kind of experiment: Change in circulating lymphocyte count in Wistar rat at 3 mg/kg administered as single dose through oral gavage after 6 hrs relative to control. The class given is functional. The procedure, abridged: as §2

Sphingosine 1-phosphate receptor 3, sequence (Q99500 whole entry): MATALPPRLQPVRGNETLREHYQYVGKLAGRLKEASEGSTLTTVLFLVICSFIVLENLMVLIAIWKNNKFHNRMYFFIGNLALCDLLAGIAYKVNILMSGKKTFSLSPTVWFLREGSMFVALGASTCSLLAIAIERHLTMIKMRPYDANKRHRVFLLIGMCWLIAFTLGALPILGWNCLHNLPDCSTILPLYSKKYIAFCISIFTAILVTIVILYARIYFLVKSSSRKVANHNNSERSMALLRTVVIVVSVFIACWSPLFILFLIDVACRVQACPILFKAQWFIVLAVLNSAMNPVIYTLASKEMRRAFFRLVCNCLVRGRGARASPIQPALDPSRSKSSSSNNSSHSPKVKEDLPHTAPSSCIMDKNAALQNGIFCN
Sphingosine 1-phosphate receptor 2, sequence (O95136 whole entry): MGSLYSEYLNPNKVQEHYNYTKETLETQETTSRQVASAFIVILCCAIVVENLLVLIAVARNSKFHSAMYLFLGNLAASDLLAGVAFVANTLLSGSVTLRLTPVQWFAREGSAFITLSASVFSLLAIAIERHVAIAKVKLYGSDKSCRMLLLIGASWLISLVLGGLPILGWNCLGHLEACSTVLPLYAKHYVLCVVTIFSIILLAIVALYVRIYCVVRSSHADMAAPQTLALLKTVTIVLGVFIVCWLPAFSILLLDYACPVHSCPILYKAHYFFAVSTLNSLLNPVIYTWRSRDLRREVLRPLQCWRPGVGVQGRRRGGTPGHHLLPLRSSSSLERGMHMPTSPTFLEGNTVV

With `CCc1cc(-c2noc(-c3cc(C)c(CN(C)CC(C)C)s3)n2)cc(C)c1OC[C@@H](O)CNC(=O)CO`, the concentration at 96 h in series [1] was determined as 0.5 ng/mL. The Activity in the series on Rattus norvegicus [2] is 4%; in the series with Rattus norvegicus [5], -77%; in the series with Rattus norvegicus [14] it was -69%; in the series with Rattus norvegicus [18], -70%. The concentration for a half-maximal effect (EC50) in series [3] was 145 nM; in series [10], over 1000 nM; in series [13] it was over 1000 nM. The Cp entry in the series with Plasma [4] and in the series with Plasma [9] was “BLD” each time. Moreover, in series [6], the Kp at 24 h is 11.5. For the same compound, the concentration at 6 h in series [7] came to 622 ng/mL; in series [11] it was 540 ng/mL. Further, the concentration at 24 h turned out to be 92 ng/mL in series [8] and 66.5 ng/mL in [15]. For the same compound, the CL/F in series [12] worked out at 19 mL/min/kg. The Kp at 2 h in series [16] amounted to 0.64. This compound also registered a CL in the series listed under Rattus norvegicus [17] of 25200 mL/min/kg.
